# Where “and” joins values, the source holds several entries; their conditions need not be identical. Equal values may be shown once. Entries after “also recorded” stand apart in the source; their conditions may differ.
# Legend:
# [1] = system: A53T α-synuclein in HEK-293T cells; assay: A53T α-synuclein levels in HEK-293T cells pre-treated with Bafilomycin A1; assay type: cell-based; details: 10 μM after 1 h pre-treatment with 500 nM Bafilomycin A1, HEK-293T
# How it was run: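 HEK-293T cells transiently expressing A53T α-synuclein (48 h expression) were pretreated with 500 nM bafilomycin A1 and exposed to 10 μM test compound. α-Synuclein levels were then determined by SDS-PAGE immunoblotting with anti-α-synuclein (1:1333).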
# [2] = system: proteasome activity in PC12 cells; assay type: cell-based, rat; details: 3 μM, 72 h; co-transfected PC12; untreated model 8%
# How it was run: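 PC12 cells (RPMI 1640 with 5% FBS and 10% horse serum) were strained and plated at 2,500 cells/well in 384-well plates. Cells were co-transfected with 0.5 μg A53T α-synuclein and 0.1 μg p25α plasmids for 24 h. They were then treated with 3 μM test compound or DMSO (0.03% final) for 72 h. Proteasome Glo reagent was added and luminescence recorded.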
# [3] = molecular target: human constitutive 20S proteasome (Homo sapiens, UniProt P25787+P60900); assay: Fluorogenic small peptide assay with purified 20S proteasome; assay type: biochemical; details: for EC200 (concentration at which degradation rate is enhanced 2-fold, 200%): equimolar mixture of Suc-LLVY-AMC, Z-LLE-AMC, Boc-LRR-AMC, mean ± SD, n = 3
# How it was run: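 Human constitutive 20S proteasome (0.5 nM) in 38 mM Tris, 100 mM NaCl, pH 7.8 was preincubated 20 min at 37°C with test compound (3.75–30 μM, or 9 points 0.16–30 μM) in DMSO (2% final). Suc-LLVY-, Z-LLE- and Boc-LRR-AMC were added at 6.67 μM final each. AMC release (380/460 nm) was read at 37°C for 1 h. Hydrolysis rate was expressed relative to vehicle, and EC200 was taken as the 2-fold-rate concentration.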
# [4] = system: ubiquitin in HEK-293T cells; assay: Ubiquitin levels in unmodified HEK-293T cells; assay type: cell-based; details: for levels of ubiquitin: 10 μM
# How it was run: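 Untransfected HEK-293T cells were treated with 10 μM test compound, DMSO vehicle, or 100 nM bortezomib. Ubiquitin levels were visualized and quantified by immunoblotting relative to vehicle.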
# p25α in PC12 cells = assay: p25α levels in PC12 cells; assay type: cell-based, rat; details: 10 μM
# purified 20S proteasome [5] = molecular target: T1, purified 20S proteasome (Homo sapiens, UniProt P25787+P60900); assay: Purified p25α digestion with 20S proteasome; assay type: biochemical; details: 10 μM compound; 7.5 nM 20S, 500 nM p25α, 3 h
# How it was run: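 20S proteasome (7.5 nM final) in 120 mM NaCl, 50 mM Tris, 0.1% β-mercaptoethanol, pH 7.2 was exposed to 10 μM test compound or DMSO for 30 min at 37°C. Purified p25α was pretreated with 100 μM DTE for 30 min at room temperature, then added at 500 nM final for 3 h. GAPDH (0.5 μM) was the loading control. Samples were boiled in SDS buffer and immunoblotted.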
# purified 20S proteasome [6] = molecular target: T1, purified 20S proteasome; assay: Purified α-synuclein digestion with 20S proteasome; assay type: biochemical; details: 10 nM 20S, 300 nM α-synuclein, 3.5 h, 37°C
# How it was run: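 Purified human 20S proteasome (10 nM final) in 50 mM HEPES, 5 mM DTT, pH 7.2 was preincubated 45 min at 37°C with test compound in DMSO or DMSO alone. Purified α-synuclein (300 nM final) was added, and digestion ran 3.5 h at 37°C. GAPDH (0.5 μM) served as loading control. Samples were boiled 15 min in SDS buffer and immunoblotted with anti-α-synuclein (1:1333).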
# [7] = system: A53T α-synuclein in HEK-293T cells; assay: A53T α-synuclein levels in transfected HEK-293T cells; assay type: cell-based; details: for α-synuclein remaining: 0.75 μM, A53T α-synuclein; for A53T α-synuclein remaining: vs DMSO
# p25α in HEK-293T cells = assay: p25α levels in transfected HEK-293T cells; assay type: cell-based; details: 10 μM, 16 h
# How it was run: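 HEK-293T cells were transiently transfected with TPPP/p25α and A53T α-synuclein plasmids, and protein was expressed for 48 h. Cells were then treated 16 h with 10 μM test compound, DMSO, or 30 nM bortezomib as control. p25α was quantified by immunoblot in triplicate.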
# PC12 cells = assay type: cell-based, rat; details: 3 μM, 72 h; co-transfected PC12; untreated model 25%
molecule,measurement,setting,value
"O=C(CCn1c2ccccc2c2ccccc21)N(c1ccc(F)cc1)c1ccc(F)cc1 [Compound 1, 3-(9H-carbazol-9-yl)-N,N-bis(4-fluorophenyl)propanamide]",A53T α-synuclein remaining,[1],16%
same,proteasome activity remaining,[2],29%
same,"EC200 (concentration at which degradation rate is enhanced 2-fold, 200%)",[3],1.6 µM
same,levels of ubiquitin,[4],didn’t impact the levels of ubiquitin significantly
same,p25α remaining,p25α in PC12 cells,40%
same,p25α remaining compared to DMSO treated samples,purified 20S proteasome [5],29%
same,α-synuclein remaining,purified 20S proteasome [6]; 5 μM compound,45%
same,α-synuclein remaining,purified 20S proteasome [6]; 15 μM compound,28%
same,α-synuclein remaining,[7],55%
same,decrease of A53T α-synuclein,"[7]; 1 μM, 16 h",67%
same,A53T α-synuclein remaining,"[7]; 1 μM, 16 h",64%
same,A53T α-synuclein remaining,"[7]; 15 μM, 16 h",21%
same,reduction of p25α,p25α in HEK-293T cells,45%
"O=C(CCn1c2ccccc2c2ccc(Cl)cc21)N(c1ccc(F)cc1)c1ccc(F)cc1 [Compound 3, 3-(2-chloro-9H-carbazol-9-yl)-N,N-bis(4-fluorophenyl)propanamide]","EC200 (concentration at which degradation rate is enhanced 2-fold, 200%)",[3],0.9 µM
same,α-synuclein remaining,purified 20S proteasome [6]; 15 μM compound,33%
"O=C(Cn1ccc2ccc(Cl)cc21)N(c1ccc(F)cc1)c1ccc(F)cc1 [Compound 10, 2-(6-chloro-1H-indol-1-yl)-N,N-bis(4-fluorophenyl)acetamide]","EC200 (concentration at which degradation rate is enhanced 2-fold, 200%)",[3],1.6 µM
"3-(2,3-dihydro-4H-benzo[b][1,4]oxazin-4-yl)-N,N-bis(4-fluorophenyl)propenamide [Compound 11]","EC200 (concentration at which degradation rate is enhanced 2-fold, 200%)",[3],9.0 µM
"N,N-bis(4-fluorophenyl)-2-(2-methyl-9H-carbazol-9-yl)acetamide [Compound 4]",A53T α-synuclein remaining,[1],28%
same,proteasome activity remaining,[2],34%
same,"EC200 (concentration at which degradation rate is enhanced 2-fold, 200%)",[3],1.2 µM
same,levels of ubiquitin,[4],didn’t impact the levels of ubiquitin significantly
same,p25α remaining,p25α in PC12 cells,67%
same,p25α remaining compared to DMSO treated samples,purified 20S proteasome [5],28%
same,α-synuclein remaining,purified 20S proteasome [6]; 5 μM compound,58%
same,α-synuclein remaining,purified 20S proteasome [6]; 15 μM compound,33%
same,cell viability,PC12 cells,75%
same,α-synuclein remaining,[7],72%
same,A53T α-synuclein remaining,"[7]; 5 μM, 16 h",30%
same,A53T α-synuclein remaining,"[7]; 10 μM, 16 h",14%
same,A53T α-synuclein remaining,"[7]; 15 μM, 16 h",11%
same,reduction of p25α,p25α in HEK-293T cells,non-significant
"O=C(CN1CCOc2ccccc21)N(c1ccc(F)cc1)c1ccc(F)cc1 [Compound 12, 2-(2,3-dihydro-4H-benzo[b][1,4]oxazin-4-yl)-N,N-bis(4-fluorophenyl)acetamide]","EC200 (concentration at which degradation rate is enhanced 2-fold, 200%)",[3],8.0 µM
"O=C(Cn1c2ccccc2c2ccncc21)N(c1ccc(F)cc1)c1ccc(F)cc1 [Compound 6, N,N-bis(4-fluorophenyl)-2-(9H-pyrido[3,4-b]indol-9-yl)acetamide]","EC200 (concentration at which degradation rate is enhanced 2-fold, 200%)",[3],2.0 µM
"O=C(Cn1c2ccccc2c2ccccc21)N(c1ccc(F)cc1)c1ccc(F)cc1 [Compound 2, 2-(9H-carbazol-9-yl)-N,N-bis(4-fluorophenyl)acetamide]","EC200 (concentration at which degradation rate is enhanced 2-fold, 200%)",[3],3.8 µM
"O=C(CCn1ccc2ccccc21)N(c1ccc(F)cc1)c1ccc(F)cc1 [Compound 7, N,N-bis(4-fluorophenyl)-3-(1H-indol-1-yl)propanamide]","EC200 (concentration at which degradation rate is enhanced 2-fold, 200%)",[3],7.5 µM
"CCOC(=O)[C@]1(c2ccccc2)N=C(c2ccc(OC)cc2)N(Cc2ccccc2)[C@@H]1c1ccc(NCc2ccccc2)cc1 [TCH-165, reference compound]",α-synuclein remaining,purified 20S proteasome [6]; 5 μM compound,60%
same,α-synuclein remaining,purified 20S proteasome [6]; 15 μM compound,40%
same,A53T α-synuclein remaining,"[7]; 10 μM, 16 h",52% and 40%
"O=C(Cn1c(=O)oc2ccccc21)N(c1ccc(F)cc1)c1ccc(F)cc1 [Compound 14, N,N-bis(4-fluorophenyl)-2-(2-oxobenzo[d]oxazol-3(2H)-yl)acetamide]",20S proteasome activation (in words),[3]; fluorogenic peptide assay,abrogated all 20S proteasome activity
same,A53T α-synuclein remaining,"[7]; 15 μM, 16 h",no significant effect on degradation; also recorded: no impact on the levels of A53T α-synuclein
"CN(C)CCC(=O)N(c1ccc(F)cc1)c1ccc(F)cc1 [Compound 19, 3-(dimethylamino)-N,N-bis(4-fluorophenyl)propanamide]",levels of ubiquitin,[4],didn’t impact the levels of ubiquitin significantly
same,p25α remaining compared to DMSO treated samples,purified 20S proteasome [5],didn’t show significant impact on the rate of p25α degradation
same,reduction of p25α,p25α in HEK-293T cells,didn’t impact the levels of p25α
"O=C(CCn1c2ccccc2c2ccncc21)N(c1ccc(F)cc1)c1ccc(F)cc1 [Compound 5, N,N-bis(4-fluorophenyl)-3-(9H-pyrido[3,4-b]indol-9-yl)propanamide]","EC200 (concentration at which degradation rate is enhanced 2-fold, 200%)",[3],3.8 µM
"O=C(Cn1ccc2ccccc21)N(c1ccc(F)cc1)c1ccc(F)cc1 [Compound 8, N,N-bis(4-fluorophenyl)-2-(1H-indol-1-yl)acetamide]","EC200 (concentration at which degradation rate is enhanced 2-fold, 200%)",[3],7.5 µM
"O=C(CCn1c(=O)oc2ccccc21)N(c1ccc(F)cc1)c1ccc(F)cc1 [Compound 13, N,N-bis(4-fluorophenyl)-3-(2-oxobenzo[d]oxazol-3(2H)-yl)propanamide]","EC200 (concentration at which degradation rate is enhanced 2-fold, 200%)",[3],1.3 µM
"CC(C)C[C@H](NC(=O)[C@H](Cc1ccccc1)NC(=O)c1cnccn1)B(O)O [BTZ, Bortezomib, reference compound]",ubiquitin as compared to the vehicle,[4]; 100 nM,298%
same,increase of A53T α-synuclein levels,"[7]; 30 nM, 16 h",148% and 135%
